We go through 96 compounds from ChEMBL document CHEMBL4513216, “Probing the Open Global Health Chemical Diversity Library for Multistage-Active Starting Points for Next-Generation Antimalarials” (ACS Infect Dis, 2020).

Structures are written as SMILES.

This data set can be described thus: Toxicity liver stage against HepG2, at 10uM. The data set is classed as cell-based. Also on record: test concentration 10 uM, cell line HepG2-A16-CD81EGFP. The following applies: human, HepG2-A16-CD81EGFP cells; read-out: INHIBITION
The procedure, abridged: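 Uninfected HepG2-A16-CD81EGFP cells, 3 × 10^3 per well, 1536-well, plated on prespotted compound at 10 μM final, parasite-free screening media added to match infected plates; puromycin 10 μM positive, DMSO 0.5% negative; run in parallel with 48 h PbLuc assay at 37 °C, 5% CO2; viability by CellTiter-Glo luminescence, normalized to controls.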
As to `O=C1CC(c2ccncc2)C2(CCN(Cc3cccnc3)CC2)N1` (stereo unspecified), the cytotoxicity at 10 µM is 6.26%. To `CC(=O)Nc1nc(C2CCN(C(=O)c3ccncc3)CC2)cs1` belongs -9.44%; to `Cc1noc(C)c1C(=O)NCC(C)N1CCc2ccccc21` (stereo unspecified), -17.2%. `O=C1CN([C@@H]2CC[C@@H](NS(=O)(=O)c3ccccc3F)[C@H]2O)CCN1`: the cytotoxicity at 10 µM was determined as 1.06%. In the case of `CCOCC(=O)N1C[C@H]2CN(CC3CC3)C(=O)[C@H]2C1`, the cytotoxicity at 10 µM is 3.94%. With `CN(C(=O)C1CCOCC1)[C@@H]1CCC[C@@H](N2CCOCC2)[C@@H]1O`, the cytotoxicity at 10 µM was found to be 2.19%. To `O=C(c1cccnc1)N1CC[C@H](OCC2CC2)[C@@H]1Cc1cccnc1` belongs -0.53%; to `O=C(CN1CCS(=O)(=O)CC1)NCc1cccc(Br)c1`, 6.32%; to `COCC1CCN(S(=O)(=O)N2C[C@@H](C)[C@@](C)(O)C2)CC1`, 3.45%. With `COc1ncc(C)cc1NC(=O)COc1ccccc1F` the figure was -9.52%. With `Cc1nc(C2CCCN(C(C)C)C2)sc1Br` (stereo unspecified) the figure was -4.52%; with `COCCN1CCN(C(=O)N2CCCC2)Cc2ccc(C)nc21`, -65.5%; with `COc1cc(CO)ccc1OCc1nc(C2CC2)no1`, 6.37%.

Turning to `Cc1cc(CN(C)C(=O)C2CCCN(C(=O)c3cccs3)C2)no1` (stereo unspecified), the cytotoxicity at 10 µM is -17%.

In the case of `CCC(NC(=O)c1cc(CC(C)C)nn1C)c1cccc(C)n1` (stereo unspecified), the cytotoxicity at 10 µM is -116%. With `O=C(N[C@]12CC1CN(C(=O)c1ccco1)C2)c1ccoc1` (stereo partly specified), the cytotoxicity at 10 µM is -1.48%.

As to `CCOc1ccccc1NC(=O)NCc1ccoc1`, the cytotoxicity at 10 µM is -0.335%. With `CCCS(=O)(=O)N1CCC2(CC1)CN(CC1CCOC1)c1ccccc12` (stereo unspecified), the cytotoxicity at 10 µM was -101%. To `OCC1CCCN1c1cc(NCc2ccsc2)ncn1` (stereo unspecified) belongs 38.8%. Regarding `O=S(=O)(CCN1CCOC(Cn2cncn2)C1)c1ccccc1` (stereo unspecified), the cytotoxicity at 10 µM is -9.78%. Take `CCOC(=O)[C@]12CCCN(Cc3nccs3)C[C@H]1CN(CCN(C)C)C2`: the cytotoxicity at 10 µM was -9.82%. To `CS(=O)(=O)N1CCC(C(=O)NC(Cc2ccsc2)c2cccnc2)CC1` (stereo unspecified) belongs -12.5%; to `FC(F)c1nnc2ccc(N3CCC4(CCOC4)C3)nn12` (stereo unspecified), 9.2%; to `CS(=O)(=O)c1ccc(OCCNCc2ccc(F)cc2F)cc1`, -8.25%. As to `CN(C)c1cc(C2CCCN2C(=O)c2noc3c2CCCC3)ccn1` (stereo unspecified), the cytotoxicity at 10 µM was found to be 9.13%.

On to `CS(=O)(=O)N1CCCC12CCCN(S(=O)(=O)c1cc(F)cc(F)c1)C2` (stereo unspecified), for which the cytotoxicity at 10 µM came out at 10.9%. In the case of `CN(C)c1ncc(C2Nc3ccccc3C3=NCCCN32)cn1` (stereo unspecified), the cytotoxicity at 10 µM was -23.2%. For the compound `CCS(=O)(=O)N1CCCCC1c1nc(C)no1` (stereo unspecified), the cytotoxicity at 10 µM is 7.03%.

For the compound `CC(C)c1cc(C(=O)N2CCN(C)[C@@H]3CS(=O)(=O)C[C@@H]32)no1`, the cytotoxicity at 10 µM was determined as 4.14%. Take `CS(=O)(=O)N1CCOCC12CCN(c1nncs1)CC2`: the cytotoxicity at 10 µM turned out to be 6.74%. Regarding `CCNC(=O)c1cccc(CNC(=O)c2cnc(C(C)(C)C)s2)c1`, the cytotoxicity at 10 µM is -0.969%. With `O=C(C1CCOCC1)N1CCC2(CCNCC2)C1` the figure was 3.41%; with `CCn1c(CN2CCCN(C(=O)OC)CC2)nc2c(F)cccc21`, -8.6%; with `Cc1nc(C)n(CCNS(=O)(=O)NCc2ccccc2)n1`, -11.4%. With `Cc1nnc(CN(C)CC(=O)N2CCCN(C3CCCC3)CC2)n1C` the figure was 7.1%; with `CNC(=O)CN1CCC(NC(=O)Cc2ccc3c(c2)OCCO3)CC1`, -18.3%.

Consider `Cc1ccccc1OCC(O)C(=O)N1CCC2(CC1)CN(C)C(=O)O2` (stereo unspecified), for which the cytotoxicity at 10 µM was -47.6%. Regarding `COc1cc(C(C)=O)ccc1OCC(=O)c1cccn1C`, the cytotoxicity at 10 µM came out at 13.6%. In the case of `Cn1c(CCN2CCN(CCc3ccccc3)CC2)nc2ccccc21`, the cytotoxicity at 10 µM was -43.7%. To `O=C(c1csc(-c2cnccn2)n1)N1CCCC1Cn1cccn1` (stereo unspecified) belongs -7.35%. On to `O=C1OCCC1N1CCN(C(=O)Cc2ccccc2Cl)CC1` (stereo unspecified), for which the cytotoxicity at 10 µM is -9.2%. For the compound `CN1CCC(n2nc(Cc3cccs3)nc2-c2ccncc2)CC1`, the cytotoxicity at 10 µM is -7.76%. With `CCn1cc(-c2nn3c(C(F)(F)F)nnc3s2)c(C)n1`, the cytotoxicity at 10 µM was 13.5%. On to `CCN(CC)S(=O)(=O)c1cc(Br)ccc1OC`, for which the cytotoxicity at 10 µM was determined as 0.58%.

With `Nc1cc(C(=O)NCC2CCN(CCc3ccccc3)C2)ccn1` (stereo unspecified), the cytotoxicity at 10 µM was -5.47%.

As to `Cn1cc(CCCN2CCN(Cc3cccc(O)c3)CC2)cn1`, the cytotoxicity at 10 µM was -52.5%. On to `c1cc(CN2CCC(c3ccc4c(c3)OCO4)CC2)ccn1`, for which the cytotoxicity at 10 µM is -5.21%. As for `CCOc1ccc2cc(C(=O)NCCC(=O)N(C)C)[nH]c2c1`, the cytotoxicity at 10 µM is -6.16%. With `COc1cccc(O[C@H]2CCN(c3nc(C)cc(C)n3)CC[C@@H]2O)c1` the figure was 2.58%; with `COc1c(CNC2CCN(c3ccccn3)CC2)c(C(C)C)nn1C`, -8.06%. Take `Cc1cnc(N2CC[C@@H]3CN(Cc4ccncc4)CCO[C@@H]3C2)nc1`: the cytotoxicity at 10 µM was 3.23%. With `COc1cccc(C2CCCN2CCCNS(C)(=O)=O)c1` (stereo unspecified) the figure was -2%. In the case of `COc1ccc(CNC(=O)NCc2ccc(C)cc2)cn1`, the cytotoxicity at 10 µM was -5.63%. As for `NC(=O)N1CC2(CCNCC2)c2cc(Cl)ccc21`, the cytotoxicity at 10 µM was found to be 1.79%. Regarding `Cc1nc(CN(C)C2CCN(CC(=O)N(C)CCC#N)C2)no1` (stereo unspecified), the cytotoxicity at 10 µM is -3.6%.

As for `CN1CC2(CCCN(c3nc(N)nc4c3CCCC4)C2)OC1=O` (stereo unspecified), the cytotoxicity at 10 µM is -0.519%. Regarding `COCCNc1ccccc1CNC(=O)NCc1nc(C)c(C)s1`, the cytotoxicity at 10 µM turned out to be 5.75%. To `c1cc2c(cc1Cn1cc(C3CCOC3)nn1)OCO2` (stereo unspecified) belongs 3.86%; to `Cc1nc(CNC(=O)NC2CCN(c3ncccc3Cl)C2)oc1C` (stereo unspecified), 2.93%. Regarding `Cc1cc(N(C)C)nc(NC2CCc3nc(C)nn3C2)n1` (stereo unspecified), the cytotoxicity at 10 µM was 5.56%. As to `Cc1nccn1CCCC(=O)N1CCCC(c2noc(C(C)C)n2)C1` (stereo unspecified), the cytotoxicity at 10 µM was -35.8%. As to `Cc1nc(C)n(CC2CN(CCOc3cccc(C#N)c3)CCO2)n1` (stereo unspecified), the cytotoxicity at 10 µM was -13.2%.

Consider `CCCc1cc(CN(C)C2CSCCSC2)n[nH]1`, for which the cytotoxicity at 10 µM was 0.786%. To `COc1ccccc1OCCn1c(C)c(C)oc1=O` belongs -3.05%; to `Cc1cc(N2CCC(n3cc(CCCO)nn3)CC2)ccn1`, 3.6%. As to `Cn1cc(C(=O)N2CC[C@@]3(O)CCN(C(=O)C4CCCC4)C[C@H]3C2)cn1`, the cytotoxicity at 10 µM is -138%. Regarding `O=C(c1cscn1)N1CCC[C@]2(C[C@H](OCC3CC3)CO2)C1`, the cytotoxicity at 10 µM is -2.86%. With `COC(=O)C1CCN(C(=O)c2ccc(C)c(NS(C)(=O)=O)c2)CC1` the figure was 3.98%.

With `Cc1ccnn1CCC(=O)N1CCOC(CCc2ccccc2)C1` (stereo unspecified), the cytotoxicity at 10 µM was -51.1%.

For `CCOc1cc(CN(C)CCC(=O)OC)ccc1OC(F)F`, the cytotoxicity at 10 µM was -0.769%. As to `CCOC(C)c1noc(CN(C)C(=O)c2ccncc2)n1` (stereo unspecified), the cytotoxicity at 10 µM worked out at 14.5%. Regarding `Cn1cnc(S(=O)(=O)N2CCO[C@H]3[C@@H](OCC4CC4)CC[C@@H]32)c1`, the cytotoxicity at 10 µM came out at 7.74%. For `COc1ccc(Cc2ncc3c(n2)CN(C(=O)C(C)(C)C)C3)cc1`, the cytotoxicity at 10 µM is -1.1%. Take `CCO[C@@H]1CCN(C(=O)c2cscn2)[C@@H]1Cc1cnn(C)c1`: the cytotoxicity at 10 µM was 4.84%.

On to `CC(C)(C)NC(=O)CN1CCNCC1`, for which the cytotoxicity at 10 µM is -143%. With `Cn1nc(CN2CCCCC2)c2c1CN(C(=O)Nc1cccc(F)c1)C2`, the cytotoxicity at 10 µM was determined as 5.68%.

`CC(C)NC(=O)N1CC[C@H]2N(C)CC[C@@]2(C(=O)Nc2cccnc2)CC1`: the cytotoxicity at 10 µM is -109%. For `CN(C)C(=O)CNC(=O)c1cc2c(s1)CCN2S(C)(=O)=O`, the cytotoxicity at 10 µM was found to be 0.793%. Turning to `Cc1ccc(CNC(=O)Nc2nccs2)cn1`, the cytotoxicity at 10 µM was -23.8%. To `Cc1cnc(C(=O)N2CCN(C(=O)C(C)C)[C@@H]3CS(=O)(=O)C[C@@H]32)cn1` belongs 7.91%; to `Cc1cc(CN2CCC(N(C)Cc3nnc(C4CC4)n3C)C2)on1` (stereo unspecified), -11.6%. In the case of `Clc1cccc(Cl)c1CN(CCCN1CCOCC1)Cc1cccnc1`, the cytotoxicity at 10 µM was -0.52%. `N#Cc1cnc2ccccc2c1N1CCN(C(=O)C2CCC2)CC1`: the cytotoxicity at 10 µM was -2.3%. For the compound `N[C@@H]1c2ccccc2C2(CCN(C(=O)c3ccc(=O)[nH]c3)CC2)[C@H]1O`, the cytotoxicity at 10 µM is 3.27%. With `CO[C@H]1C[C@@H](O)C12CCN(C(=O)CCCOc1ccccc1)CC2`, the cytotoxicity at 10 µM is -2.22%. In the case of `Cc1nc2ncccn2c1C(=O)N1CCc2[nH]cnc2C1`, the cytotoxicity at 10 µM turned out to be 7.94%. To `COCc1noc(CN2C[C@H](C3CC3)[C@@H](N(C)C)C2)n1` belongs 1.31%; to `CCOc1ccnc(N2CCN(C(=O)c3cc[nH]n3)CC2)n1`, 8.82%; to `CC1CN(CCOc2cccc(C#N)c2)CCN1Cc1nccn1C` (stereo unspecified), -2.81%. Regarding `COC(=O)C(C)(C)S(=O)(=O)c1ccc(Br)cc1`, the cytotoxicity at 10 µM turned out to be 5.25%.

Regarding `Cc1cnn(CCNCc2nc(-c3ccsc3)oc2C)c1`, the cytotoxicity at 10 µM is -3.55%.

In the case of `CSc1ccccc1CN1CCn2nc(CNC(=O)N(C)C)cc2C1`, the cytotoxicity at 10 µM worked out at 19.5%.

For `Cc1cccc(C(=O)N2CCCN(CCc3scnc3C)CC2)c1`, the cytotoxicity at 10 µM is -2.52%. For `CCOC(=O)C1CN(S(=O)(=O)CC)Cc2ncn(CC)c21` (stereo unspecified), the cytotoxicity at 10 µM worked out at 6.83%. Take `COc1ccc(C(C)NC(=O)NCCNc2ccccn2)c(OC)c1` (stereo unspecified): the cytotoxicity at 10 µM is 0.00455%. On to `COc1ccc(COCC(O)CSc2ccc(NC(C)=O)cc2)cc1` (stereo unspecified), for which the cytotoxicity at 10 µM was 8.22%.
